Reference: PubChem BioAssay
A number with no mark means an inactive call. Records with an inconclusive call do not appear. Activity calls are given as the source filed them.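 Rule for the calls, unless noted: active = cell viability at or below a set limit in both duplicate runs, the limit being the all-compound median minus 4 SD (cut at about 23% in these data, passing the limit was not always enough); inconclusive = no clear call, values can overlap the other calls; inactive = the rest.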

Columns and labels:
[1] = OD615 S. cerevisiae growth inhibition, permissive medium, pilot counter-assay, permissive growth control for S. cerevisiae lifespan shortening project (AID 705;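 active = growth inhibition above 25% in both replicates, a cutoff set 3 SD above the mean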); settings: OD615, 24 h, at 10 µM, hits give high values
In short: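 System: engineered DeaD yeast; Medium: permissive raffinose/galactose medium; Compound dosing: 10 µM single dose, 0.25% DMSO; Incubation: 4 h cell pre-growth, 24 h exposure at 30 °C; Technique: OD at 615 nm; Evaluation: growth inhibition from lowered OD615 after 24 h.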

[2] = Restrictive medium S. cerevisiae growth inhibition, OD615, pilot screen of yeast lifespan reduction project, restrictive growth control (AID 706;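 active = growth inhibition above a set limit, 3 SD over mean compound inhibition, in both replicates, cut at about 43% in these data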;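 note: modified DeaD lifespan yeast strain shifted to restrictive glucose medium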); settings: OD615, 48 h, at 10 µM, hits give high values
In short: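 Material: modified S. cerevisiae; buffer or medium: CSMM-D glucose medium; doses: one concentration, 10 µM final, 0.25% DMSO; incubation: 48 h compound exposure at 30 °C; detection: optical density at 615 nm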

[3] = viability gain of MRP-1-high H69AR cells under doxorubicin, pilot screen, MRP-1 activator project, CellTiter-Glo, duplicate (AID 807;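 active = viability increase at or above a cutoff of the median across tested compounds plus 3 SD, cut at about 8.5% in these data, passing the limit was not always enough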;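 note: compound pretreatment 18-22 h then 72 h combined with doxorubicin; 0% = doxorubicin alone and 100% = vehicle without doxorubicin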); settings: H69AR viability with doxorubicin, CellTiter-Glo luminescence; at 10 µM; hits give high values
[4] = growth suppression of beta-catenin knockout HCT116, pilot screen, human colon tumor cells (AID 823); settings: CellTiter-Glo, 60 h, at 10 µM, hits give low values;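 note: 0% = wells killed by 20 µM Hyamine and 100% = untreated DMSO cell wells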
[5] = growth suppression of PTEN-deleted HCT116, pilot screen, cell-based, HCT116 clonal line, CellTiter-Glo (AID 824;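 active = viability at or below 27.92% in each of two runs, the all-compound median minus 4 SD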;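 note: 0% = 20 µM Hyamine control and 100% = vehicle cell control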); settings: 60 h, at 10 µM, hits give low values
[6] = inhibitors of the yeast RAM network, pilot screen, dse1pr::URA3 reporter, 5-FOA selection (AID 869;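 active = inhibition over a set limit, the all-compound mean plus 3 SD, in both replicate runs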;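 note: 0% = DMSO wells with no growth and 100% = 10 µM 1-NA-PP1 with full growth; RAM network block rescues cells from 5-FOA so hits raise OD615 growth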); settings: S. cerevisiae dse1pr::URA3 5-FOA growth, OD615, 2 d; at 10 µM; hits give high values; strain carries analog-sensitive mutant Cbk1 kinase
[7] = RAM signaling pathway blockade in yeast – S. cerevisiae, Pdr1DBD-CYC8 efflux-inhibited sensitized strain, primary screen (AID 1298;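 active = RAM network inhibition above 8.4% in each of two replicates, 3 SD over the compound average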;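 note: 0% = DMSO untreated cells without growth and 100% = 10 µM 1-NA-PP1 full growth; higher means more yeast growth rescued from 5-FOA killing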); settings: S. cerevisiae cbk1-as DSE1-URA3 strain, 5-FOA growth OD615, 2 d; at 50 µM; hits give high values

Row | SMILES | growth inhibition [1] [%] | growth inhibition [2] [%] | viability increase [3] [%] | viability [4] | viability [5] | inhibition [6] [%] | RAM network inhibition [7] [%]
1 | CCSc1nnc(NC(=O)CCc2ccccc2)s1 | 0.055 | -7.23 | -1.7 | 88.7% | 95.1% | 3.51 | 3.66
2 | CC(NC(=O)COc1ccccc1)C(c1ccccc1)N1CCN(C)CC1 (centres undefined) | -4.2 | -7.49 | -3.94 | 97% | 96.8% | 1.02 | 4.65
3 | Cc1cc(Nc2ccc(F)cc2Cl)n2ncnc2n1 | -7.73 | 2.61 | -2.45 | 103% | 95.1% | -0.7 | 1.89
4 | CCCCNc1cc(=O)n(C)c(=O)[nH]1 | -12.2 | -4.46 | -0.6 | 104% | 96.5% | 1.55 | 2.98
5 | CCc1c(C)nc(SCC(=O)Nc2ccc(Br)cc2)[nH]c1=O | -11.9 | 0.39 | 1.64 | 98.3% | 103% | 1.89 | 3.9
6 | CCCSc1n[nH]c(NC(C)=O)n1 | -9.97 | 7.95 | -0.65 | 98.6% | 101% | 2.27 | 2.41
7 | COc1cc(=O)[nH]c(=O)n1C(=O)Cc1ccccc1 | -1.48 | -1.73 | 0 | 97.4% | 104% | -0.145 | 4.08
8 | COc1cc2c(cc1OC)C1=C(C#N)CN(CC(=O)O)CN1CC2 | -0.125 | 11.3 | -4.43 | 106% | 96% | 1.7 | 1.9
9 | NC(=O)c1ccsc1NC(=O)c1ccc(S(=O)(=O)N2CCCCC2)cc1 | -4.08 | -4.94 | -0.57 | 71.9% | 58.3% | 1.47 | 2.41
10 | CCCSc1nc2c(cnn2-c2ccc(F)cc2)c(=O)[nH]1 | -5.3 | -3.29 | -2.46 | 95% | 94.7% | 0.82 | 2.71
11 | COCCNC(=O)Cn1cnc2c1c(=O)n(C)c(=O)n2C | -16.3 | -12.6 | -0.95 | 97.6% | 98.3% | 1.23 | 3.4
12 | COc1cccc2c(=O)n(CC(=O)NC3CCCCC3)ccc12 | 0.435 | -6.59 | -1.27 | 103% | 90.3% | 1.58 | 4.45
13 | Cc1cc(-c2c(C)n([O-])c(C)c(C)[n+]2=O)ccc1F | -10.8 | -3.75 | 0.1 | 102% | 98.2% | 1.03 | 0.32
14 | Cc1ccc(O)c(-c2cc(C(F)(F)C(F)F)[nH]n2)c1 | -5.95 | -19.7 | -4.24 | 97.1% | 87.3% | 0.725 | 3.84
15 | CCn1c(O)c(C2=NCCCC2)c2ccccc21 | 0.575 | 11.6 | -0.12 | 95% | 102% | -0.49 | 1.14
16 | CCCNC(=O)c1noc2c1CCc1ccccc1-2 | -1.21 | 5.41 | -1.54 | 98.3% | 104% | 0.305 | -1.13
17 | CCC(C(=O)N1CC2(C)CC1CC(C)(C)C2)N1C(=O)c2ccccc2C1=O (centres undefined) | -2.71 | -3.99 | -3.05 | 91.5% | 96.8% | 1.57 | 6
18 | CCC(C)N1C(=O)CCC1C(=O)NCc1ccc2c(c1)OCO2 (centres undefined) | -0.51 | -0.82 | -3.05 | 102% | 97.2% | 2.33 | 4.46
19 | CC1CC(C)CN(S(=O)(=O)c2cccc3cccnc23)C1 (centres undefined) | -4.23 | -6.44 | -4.51 | 87.9% | 94.9% | -0.45 | 1.83
20 | Cc1csc(NC(=O)C2CCCN(S(=O)(=O)c3cccnc3)C2)n1 (centres undefined) | -7.25 | 1.94 | -0.73 | 104% | 101% | 1.59 | 4.94
21 | O=C1CSC(=S)N1Cc1cccnc1 | -15.3 | 16.2 | -8.48 | 8.06% (active) | 9.45% (active) | 0.82 | -0.15
22 | COc1ccc(OC)c(S(=O)(=O)Nc2ccc(OCC(=O)O)cc2)c1 | -9.87 | -4.85 | -0.45 | 98.3% | 91.1% | 0.98 | 2.71
23 | Cn1c(SCC(=O)Nc2ccc(F)cc2F)nnc1-c1cccnc1 | -13.9 | -8.12 | -0.94 | 104% | 95% | 3.28 | -0.27
24 | COC(=O)c1ccc(C)c(NS(=O)(=O)c2ccc(OC)cc2)c1 | -0.83 | -23.9 | -5.33 | 16.6% (active) | 20.5% (active) | 2.15 | 9.79

Row | SMILES | growth inhibition [1] [%] | growth inhibition [2] [%] | viability increase [3] [%] | viability [4] | viability [5] | inhibition [6] [%] | RAM network inhibition [7] [%]
25 | CCCC(=O)NCCCc1nc2ccccc2n1CC | -7.75 | 0.985 | 0.81 | 100% | 101% | -0.16 | 0.58
26 | COc1ccc(N(CC(=O)N2CCN(c3ccccc3)CC2)S(=O)(=O)c2c(C)noc2C)cc1 | -9.29 | -0.83 | -4.48 | 93.7% | 85.6% | 0.315 | 3.7
27 | CCc1nnc(NC(=O)CSc2nccn2-c2cccc(C)c2)s1 | -8.43 | 11.6 | 0.02 | 109% | 98.1% | 0.64 | 5.11
28 | CC1CCCCC1NC(=O)C1CCN(C(=O)c2sccc2-n2cccc2)CC1 (centres undefined) | -4.95 | -6.6 | -1.22 | 105% | 94.8% | 2.28 | 4.86
29 | CCSc1nc2c(c(=O)n1-c1ccc(F)cc1)SCC2 | -7.3 | -6.39 | -2.75 | 89.2% | 94.2% | 1.18 | -0.35
30 | O=C1CC(c2ccco2)CC(O)=C1C=NCC1CCNCC1 (centres undefined) | -17.1 | -5.49 | 1.85 | 102% | 101% | 0.37 | 3.8
31 | c1cc(-c2nnc3n2CCC3)[nH]n1 | 1.95 | -0.075 | -2.22 | 95.9% | 104% | 1.51 | 2.34
32 | CCCCCn1c(CNC(=O)CC)nc2ccccc21 | -6.04 | -11.1 | 0.02 | 97.5% | 96.5% | 1.53 | 4.9
33 | Cc1ccc(SCCNC(=O)C(CO)(CO)CO)cc1 | 2.57 | -1.61 | -0.51 | 101% | 98.7% | 0.935 | 0.52
34 | O=C1NCCCC1C(=O)NCCN1C(=O)CCC1=O (centres undefined) | -14.3 | -7.9 | 0.1 | 96.7% | 96% | 1.04 | 3.29
35 | Cc1ccc2oc3c(c(=O)c2c1)C(c1cccs1)N(CCCN(C)C)C3=O (centres undefined) | 2.01 | 4.98 | -2.74 | 97.2% | 97.8% | 1.28 | -1.13
36 | Clc1ccc(-n2ncc3c(NCC4CCCO4)ncnc32)cc1 (centres undefined) | -7.04 | -19.4 | -5.71 | 37.6% | 37.2% | 0.57 | 8.53
37 | CC(C)n1c(SCCCc2ccccc2)nc2c1c(=O)[nH]c(=O)n2C | -6.04 | 4.52 | -0.9 | 92.2% | 87.5% | 1.95 | 8.85
38 | CCOC(=O)COC(=O)c1ccc(O)cc1 | -4.13 | -13.5 | -0.28 | 93% | 97.8% | 1.47 | 0.37
39 | O=S(=O)(Nc1nnc(-c2ccccc2)s1)c1ccc(Cl)cc1 | 4.67 | 14.4 | -0.34 | 104% | 105% | 3.29 | 1.95
40 | O=C(NCCCN1CCCCC1)C1(S(=O)(=O)c2ccc(Cl)cc2)CC1 | -12.4 | -14 | -1.07 | 103% | 97.2% | 1.6 | 2.82
41 | CCCn1c2ccccc2c2cc(C(=O)O)ccc21 | -20.7 | -6 | -3.03 | 106% | 93.5% | 1.95 | 2.82
42 | COc1cc(C(=O)N2CCN(C(=O)C(Cc3cc(C)ccc3C)NC(C)=O)CC2)cc(OC)c1OC (centres undefined) | -24.3 | -16.3 | -2.13 | 97.7% | 88.2% | 1.05 | 1.42
43 | Cc1ccnc(N2C(=O)c3ccccc3C2Nc2cccc(C)c2C)c1 (centres undefined) | -14 | -0.8 | 0.92 | 92% | 87.1% | 1.32 | 6.56
44 | Cc1c(N=C2C(=O)Nc3ccccc32)c(=O)n(-c2ccccc2)n1C | -1.19 | 0.225 | -2.29 | 108% | 90.3% | 0.61 | 1.79
45 | O=C(NC1CCCCC1)c1ccc(S(=O)(=O)N2CCOCC2)cc1 | -2.04 | -2.56 | 0.17 | 104% | 101% | 0.855 | -0.73
46 | COc1cc2c(cc1OC)CN(S(C)(=O)=O)CC2 | -0.905 | -20.7 | -2.27 | 110% | 94.7% | 1.33 | 1.26
47 | N#CC1=C(N)Oc2n[nH]c(-c3ccccc3)c2C1c1cccc(OC(=O)N2CCOCC2)c1 (centres undefined) | -12.4 | 2.86 | -2.68 | 97.6% | 104% | 2.34 | 5.62
